Drawing on ChEMBL document CHEMBL3751756, “Hydroxylated chalcones with dual properties: Xanthine oxidase inhibitors and radical scavengers” (Bioorg Med Chem, 2016), this text covers IC50, Activity and viability for 20 compounds.

As a reminder, the pIC50 is −log10 of the IC50, conventionally taken in molar units.

pIC50: −log10 of the molar value.

In data set [1] the target is Xanthine dehydrogenase/oxidase (Bos taurus, UniProt P80457). Put plainly: Inhibition of bovine xanthine oxidase assessed as conversion of xanthine to uric acid by spectroscopic analysis. As to conditions: for pIC50: read-out: IC50. A digest of the protocol: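 XO suspended in 20 mM phosphate pH 7.5, added to xanthine (final 46 μM; final enzyme 39 μg/mL); uric acid formation followed at 295 nm for 5 min. Eleven inhibitor concentrations bracketing the IC50; rates by linear regression of absorbance vs time, fitted to a three-parameter logistic to give IC50.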
Chain of Xanthine dehydrogenase/oxidase (P80457 whole entry): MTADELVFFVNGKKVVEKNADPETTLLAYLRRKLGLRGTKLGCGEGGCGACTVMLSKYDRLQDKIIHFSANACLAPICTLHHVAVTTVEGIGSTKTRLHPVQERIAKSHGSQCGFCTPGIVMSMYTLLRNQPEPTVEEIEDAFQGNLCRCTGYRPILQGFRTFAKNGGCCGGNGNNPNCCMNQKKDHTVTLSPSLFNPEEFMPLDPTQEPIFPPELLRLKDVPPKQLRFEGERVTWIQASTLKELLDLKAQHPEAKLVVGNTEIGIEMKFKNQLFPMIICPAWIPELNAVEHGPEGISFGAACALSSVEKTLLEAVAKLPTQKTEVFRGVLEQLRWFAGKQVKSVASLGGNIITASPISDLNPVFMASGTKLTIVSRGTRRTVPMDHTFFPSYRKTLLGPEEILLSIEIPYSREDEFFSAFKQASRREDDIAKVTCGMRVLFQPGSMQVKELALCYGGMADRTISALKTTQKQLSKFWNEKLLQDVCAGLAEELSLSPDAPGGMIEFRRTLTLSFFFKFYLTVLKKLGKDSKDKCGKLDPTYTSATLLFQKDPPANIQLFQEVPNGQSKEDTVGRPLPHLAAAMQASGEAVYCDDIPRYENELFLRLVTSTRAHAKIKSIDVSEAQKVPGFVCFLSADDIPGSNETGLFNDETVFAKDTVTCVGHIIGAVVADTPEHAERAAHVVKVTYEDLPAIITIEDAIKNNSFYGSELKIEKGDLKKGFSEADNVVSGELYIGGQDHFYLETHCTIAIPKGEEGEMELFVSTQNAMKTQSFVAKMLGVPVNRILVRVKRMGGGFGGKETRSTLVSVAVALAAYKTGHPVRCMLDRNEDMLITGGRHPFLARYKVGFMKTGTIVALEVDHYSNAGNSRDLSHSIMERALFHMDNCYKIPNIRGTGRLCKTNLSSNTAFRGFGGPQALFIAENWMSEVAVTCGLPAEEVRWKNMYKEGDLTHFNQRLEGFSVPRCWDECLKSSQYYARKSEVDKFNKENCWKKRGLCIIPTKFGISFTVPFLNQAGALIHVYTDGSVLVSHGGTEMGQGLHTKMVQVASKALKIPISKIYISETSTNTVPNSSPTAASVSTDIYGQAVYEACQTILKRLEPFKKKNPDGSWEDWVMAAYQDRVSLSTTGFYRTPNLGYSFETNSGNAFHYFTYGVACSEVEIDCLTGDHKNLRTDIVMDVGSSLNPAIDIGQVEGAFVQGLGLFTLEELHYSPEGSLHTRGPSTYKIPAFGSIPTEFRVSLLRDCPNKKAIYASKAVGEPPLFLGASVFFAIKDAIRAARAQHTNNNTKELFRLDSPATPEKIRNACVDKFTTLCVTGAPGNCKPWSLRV

Data set [2] can be described thus: Antioxidant activity assessed as DPPH radical scavenging activity by measuring remaining DPPH level at 20 uM after 30 mins by plate reader analysis. Type of data set: physicochemical. The conditions noted are these: 0.5 h. In a few lines:
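DPPH (0.2 mM in ethanol, 50 μL freshly prepared) mixed with 150 μL test compound in ethanol, 5–50 μM range; 30 min at room temperature in dark; loss of absorbance at 517 nm read. Scavenging activity = (1 − A_test/A_control) × 100%, control lacking scavenger; reported activity taken at 20 µM compound.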

The nature of data set [3]: Cytoprotective activity against amyloid beta-induced oxidative stress in mouse Neuro2a cells assessed as cell viability at 250 uM after 6 hrs by MTT assay. Format: functional. The conditions noted are these: N2a, read-out: Activity. A digest of the protocol:
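Murine Neuro-2A cells in DMEM with 10% FBS and penicillin-streptomycin, 37°C, 5% CO2; trypsinized ≤1 min, seeded 2,000–4,000 cells/mL, 6 h. Then added 10 μL of 250 μM compound (stock), 15 μL of 833 μM Aβ 25–35 (stock), and MTT (5 mg/mL); 6 h, then SDS/DMF extraction buffer 6 h at 37°C in dark; A570 as percent of unstressed control.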
In general terms: Formazan colour is commonly taken as a measure of viable cells.

Turning to `O=C(/C=C/c1ccc(O)c(O)c1O)c1ccc(O)c(O)c1`, in data set [1], the pIC50 was 4.74. In addition, in data set [2], the Activity was determined as 57%. In data set [3], the viability at 250 µM is 51%.
In the same order, the values of `O=C(/C=C/c1ccc(O)c(O)c1)c1ccc(O)cc1` are 5.37, 42% and 28%.
In the same order, the values of `O=C(/C=C/c1ccc(O)c(O)c1O)c1ccc(O)c(O)c1O` are 5.26, 82% and 91%.
In the same order, the values of `O=C(/C=C/c1ccc(O)c(O)c1)c1c(O)cccc1O` are 4.46, 90% and 28%.
With `O=C(/C=C/c1ccccc1)c1cccc(O)c1`, the IC50 result in data set [1] is on record as “Not Active”. For the same compound, the Activity in data set [2] worked out at 0.2%. Moreover, in data set [3], the viability at 250 µM was 5.9%.
In the case of `O=C(/C=C/c1ccc(O)c(O)c1)c1ccc(O)c(O)c1O`, in data set [1], the pIC50 was 5.92. Besides, the Activity in data set [2] is given as 92%. Moreover, in data set [3], the viability at 250 µM came out at 118%.
On the same counts, the results for `O=C(/C=C/c1ccc(O)c(O)c1)c1ccc(O)c(O)c1` are 5.52, 77% and 40%.
In the case of `O=C(/C=C/c1ccc(O)cc1)c1ccccc1` [4-HYDROXYCHALCONE], in data set [1], the pIC50 was 3.54. Further, the Activity in data set [2] was -9.1%. In data set [3], the viability at 250 µM was 0%.
In the same order, the values of `O=C(/C=C/c1ccc(O)c(O)c1)c1cc(O)cc(O)c1` are 5.19, 84% and 26%.
As for `O=C(/C=C/c1ccccc1)c1ccc(O)cc1O` [2',4'-DIHYDROXYCHALCONE], the IC50 entry in data set [1] is on record as “Not Active”. Also, in data set [2], the Activity is -3%. Also, the viability at 250 µM in data set [3] was found to be 3.9%.
As to `O=C(/C=C/c1cccc(O)c1)c1ccc(O)cc1O`, in data set [1], the pIC50 is 4.57. The Activity in data set [2] amounted to 0.5%. Besides, in data set [3], the viability at 250 µM amounted to 6.9%.
In the same order, the values of `O=C(/C=C/c1cc(O)ccc1O)c1ccc(O)c(O)c1` are 5.07, 86% and 70%.
`O=C(/C=C/c1ccccc1)c1ccccc1O` [2'-HYDROXYCHALCONE]: the IC50 result in data set [1] is listed as “Not Active”. Also, the Activity in data set [2] was 6.7%. In addition, the viability at 250 µM in data set [3] amounted to 1.7%.
On to `O=C(/C=C/c1ccc(O)c(O)c1)c1cccc(O)c1`, for which, in data set [1], the pIC50 was 5.28. Further, the Activity in data set [2] is given as 82%. The viability at 250 µM in data set [3] was determined as 35%.
On to `O=C(/C=C/c1ccccc1)c1ccc(O)cc1` [4'-HYDROXYCHALCONE], for which, in data set [1], the IC50 entry is on record as “Not Active”. Moreover, the Activity in data set [2] was -1.4%. The viability at 250 µM in data set [3] stood at 1.4%.
On the same counts, the results for `O=C(/C=C/c1ccccc1O)c1ccccc1` are “Not Active”, -0.6% and 3%.
Turning to `O=C(/C=C/c1cccc(O)c1O)c1ccc(O)c(O)c1`, the pIC50 in data set [1] was 4.03. Besides, the Activity in data set [2] was 70%. Also, in data set [3], the viability at 250 µM came to 46%.
On the same counts, the results for `O=C(/C=C/c1ccc(O)c(O)c1)c1ccccc1` are 4.28, 90% and 4.3%.
`O=C(/C=C/c1ccc(O)c(O)c1)c1cc(O)ccc1O`: the pIC50 in data set [1] was 4.77. Also, the Activity in data set [2] was determined as 91%. Besides, the viability at 250 µM in data set [3] turned out to be 46%.
In the same order, the values of `O=C(/C=C/c1ccc(O)c(O)c1)c1ccc(O)cc1O` [BUTEIN] are 5.89, 90% and 71%.
